From ChEMBL document CHEMBL1138243, “Design of mechanism-based inhibitors of transthyretin amyloidosis: studies with biphenyl ethers and new structural templates” (J Med Chem, 2007) come the findings set out here.

Active and inactive are the calls of the source. The rule behind the calls is not given here.

Test [1] addresses T1, Transthyretin (Homo sapiens, UniProt P02766). The test can be described thus: Inhibition of transthyretin fibril formation assessed as turbidity at 21.6 uM at pH 4.4 after 3 hrs. Format: functional. The method in brief: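 Kinetics run with 7.2 µM TTR plus 21.6 µM inhibitor at pH 4.4, 37 °C. Turbidity at 340 nm was followed for 3 h. Initial fibrillization rate came from the linear slope of A340 versus time. Three experiments in triplicate.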

The target in test [2] is T1, Transthyretin. Put plainly: Stabilization of urea-induced transthyretin dissociation at 5.4 uM at pH 7.2 after 1 hr relative to control.
In test [3] the target is T1, Transthyretin. Put plainly: Inhibition of transthyretin amyloidosis assessed as fibril formation at 7.2 uM at pH 4.4 relative to control. Format: functional. Further details: scale not given: the % may be the effect or the level left. The method in brief: (§1)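 WT TTR tetramer (7.2 µM) in pH 7 phosphate/KCl/EDTA was preincubated 1 h at 25 °C with inhibitor (7.2 or 21.6 µM; 1:1 or 1:3) in 1% DMSO. It was then diluted with pH 4.4 acetate/KCl/EDTA buffer and held stagnant 72 h at 37 °C. Turbidity was read at 340 nm as % fibril formation versus untreated (100%). Mean of five experiments.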

In test [4] the target is T1, Transthyretin. Put plainly: Inhibition of transthyretin fibril formation at pH 4.4 at 50 uM. Type of test: functional. Also on record: scale not given: the % may be the effect or the level left.
Test [5] addresses T1, Transthyretin. Put plainly: Inhibition of fibril elongation of preformed transthyretin at […] after 72 hrs by turbidity assay. Type of test: functional.
In test [6] the target is T1, Transthyretin. The test can be described thus: Inhibition of transthyretin amyloidosis assessed as fibril formation at 21.6 uM at pH 4.4 relative to control. Format: functional. Also on record: scale not given: the % may be the effect or the level left. Put shortly: as §1
Test [7] can be described thus: Cytotoxicity against TTR-induced […] cells assessed as viability at 50 uM after 72 hrs. Type of test: functional. The settings on record: Mus musculus, N2a, read-out: Activity.
A further test deals with Neuro2a. Put plainly: Cytotoxicity against […] cells at 50 uM. Format: functional, cell-based. The settings on record: Mus musculus.
Test [8] concerns the target T1, Transthyretin. Put plainly: Inhibition of transthyretin fibril formation at pH 4.4. Format: functional.
Test [9] has as its target T1, Transthyretin. The test can be described thus: Binding affinity to transthyretin at pH 4.4. Put shortly: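 Kd at pH 4.4 measured by fluorescence titration of TTR. Data were fitted to the Adair equation for two binding sites, giving Kd1 and Kd2. Experiments were run in triplicate.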
In test [10] the target is T1, Transthyretin. Put plainly: Stabilization of urea-induced transthyretin dissociation at 5.4 uM at pH 7.2 after […] relative to control.

What is called inhibition is the change of the read-out against control, counted positive when it falls. As to `O=C(O)c1ccc(Oc2ccc(Cl)cc2Cl)c(O)c1`, the inhibition at Transthyretin [1] is over 80%. For the same compound, the Activity on Transthyretin [2] is 21%; on Transthyretin [3], 29%; at Transthyretin [4] it was 0%; at Transthyretin [6], 13.3%; in the test with Neuro2a, “Not toxic”. Further, the result at Transthyretin [5] was Active. Further, in test [7], the viability at 50 µM was 86%.

As usually defined, the IC50 is the concentration needed to halve the response being measured. Regarding `COc1cc(C(=O)O)ccc1Oc1ccccc1`, on Transthyretin [4], the Activity turned out to be 40%. The same compound came in with an IC50 against Transthyretin [8] of 41 µM.

Usually Kd stands for the free concentration of one partner at which half of the binding sites on the other are occupied at equilibrium, for simple one-to-one binding. Turning to `O=C(O)c1ccc(Oc2ccccc2)c(O)c1`, on Transthyretin [1], the inhibition is over 80%. The Activity on Transthyretin [3] was 32%; on Transthyretin [4], 5%; at Transthyretin [6], 5%; on Transthyretin [10], under 5%; in the test on Neuro2a, “Not toxic”. Also, at Transthyretin [9] (read-out: Kd), the equilibrium dissociation constant (Kd) was 0.027 µM. For the same compound, the outcome at Transthyretin [5] was Active. Also, the viability at 50 µM in test [7] was 86%. The compound further returned an IC50 on Transthyretin [8] of 3.18 µM.

For the compound `COc1cc(CCl)ccc1Oc1ccccc1`, the inhibition at Transthyretin [1] was over 80%. Also, the Activity at Transthyretin [3] is 25%; on Transthyretin [4] it was 0%; at Transthyretin [6], 0%; on Transthyretin [10], under 5%; in the test on Neuro2a it was “Not toxic”. Moreover, the dissociation constant Kd result at Transthyretin [9] is reported as “Active”. Moreover, on Transthyretin [5], the result was Active. The viability at 50 µM in test [7] is 86%.
